Data on 74 compounds can be found in PubChem BioAssay AID1943 (The Scripps Research Institute Molecular Screening Center, 2009).

The campaign covered roughly 1,600 compounds. About 500 (31%) were called active. These entries were drawn from the full list. A number with no mark means an inactive call.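 The calls were made as follows: active = inhibition above the mean of all tested compounds plus 3 SD, cutoff set per campaign (cut at about 36% in these data); inactive = the rest.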

This test relates to Hepatitis C virus NS3 helicase. The test is described as follows: HCV NS3 helicase inhibitors, retest, confirmation, biochemical, Cy5 molecular beacon fluorescence, triplicate (AID 1943). The conditions noted are these: NS3 helicase DNA unwinding, at 10.9 µM, hits give high values. The essentials: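 assay system = HCV NS3 helicase | medium = MOPS buffer pH 6.5 with MgCl2, DTT, Tween20 and BSA | compound dosing = single nominal final dose of 10.9 µM, DMSO vehicle | incubation = reads at 0 and 60 min post-ATP, 25 °C | detection = Cy5 fluorescence | read-out = % inhibition of unwinding | repeats = triplicate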
As a reminder, the inhibition is the relative decrease from the control value, in per cent. On to `COc1cc(/C=C2/C(=O)NN(c3cccc(Cl)c3)C2=O)cc(Br)c1O`, for which the inhibition is 57.7% (active). Then `Cc1ccc(C(=O)O)cc1-c1ccc(/C=C2\SC(=O)N(CC(=O)Nc3ccc4c(c3)OCO4)C2=O)o1`, with 63.1% (active); and `CCOc1ccc(C(C(=O)NCCOC)N(CCOC)C(=O)CCC(=O)Nc2ccccn2)cc1` (centres undefined), with -12.9%. As for `Cc1ccccc1Nc1nnc(SCC(=O)c2cc3ccccc3o2)s1`, the inhibition is -10.8%. For the compound `Cc1ccc(OCC(=O)c2cc(C)n(Cc3ccco3)c2C)c([N+](=O)[O-])n1`, the inhibition was -9.23%. As for `CCN(CC)CCOc1ccc2c(c1)C(=NNC(=O)c1ccccn1)c1cc(OCCN(CC)CC)ccc1-2`, the inhibition is 37.9% (active).

`COc1ccc(/C=C/C(=O)c2cc(Br)ccc(=O)c2O)cc1`: the inhibition is 82.1% (active). Then `NS(=O)(=O)c1ccc(-c2ccc(/C=C3\SC(=O)NC3=O)o2)cc1`, with -18.5%; and `Cc1cc(O)c(C(=O)/C=C/c2c(F)c(F)c(F)c(F)c2F)c(=O)o1`, with 69.6% (active).

Regarding `COc1cccc(C(=O)CC(=O)C(=O)Nc2ccc([N+](=O)[O-])cc2C)c1`, the inhibition is 16.8%. Consider `COc1ccc(NC(=O)CSc2ccc(-c3ccco3)nn2)c(OC)c1`, for which the inhibition was -10.9%.

Turning to `CS/C(=C\C(=O)c1ccco1)Nc1ccccc1Cl`, the inhibition was -6.86%. `COc1ccc(OCC(=O)Nc2nnc(-c3ccco3)s2)cc1`: the inhibition is -10.9%. Then `COc1ccc(C)cc1-n1nnnc1SCC(=O)c1cc(C)n(Cc2ccco2)c1C`, with 6.51%; and `Cc1cc(C)c2nc(-c3ccco3)cc(C(=O)O)c2c1`, with 79.1% (active). With `O=C1N/C(=C/c2cccn2-c2ccccc2)C(=O)N1c1cccc(Cl)c1` the figure was 6.32%; with `Cc1ccc(SC(CC(=O)c2ccc(C(C)(C)C)cc2)C(=O)O)cc1` (centres undefined), 74.6% (active).

Take `CSc1c(SCc2ccccc2)cnn(Cc2ccccc2)c1=O`: the inhibition was -8.85%. Turning to `COc1cc(C2C(C(=O)c3ccco3)=C(O)C(=O)N2c2cc(C)on2)ccc1OCc1ccccc1` (centres undefined), the inhibition was 110% (active). Then `COc1ccccc1C1/C(=C(/O)c2ccc(OC(C)C)cc2)C(=O)C(=O)N1c1cc(C)on1` (centres undefined), with -6.81%; and `CS(=O)(=O)c1ccc2c(c1)SC1=NC(=O)/C(=C/c3ccco3)C(=N)N12`, with 22.5%. On to `O=C1C=CC(=O)N1c1ccc(N2CCCCC2)cc1`, for which the inhibition is -18.6%. With `Cc1occc1C(=O)N/N=C/c1ccc(-c2cccc([N+](=O)[O-])c2)o1` the figure was -10.4%. For the compound `O=c1c2c(-c3ccccc3)ccnc2[nH]n1-c1ccccc1`, the inhibition was -13.5%. With `CC(C)c1ccc(C2C(C(=O)c3ccco3)=C(O)C(=O)N2CC2CCCO2)cc1` (centres undefined) the figure was -11.7%; with `Cc1cccc(NC(=O)c2sc3nc4c(c(-c5ccco5)c3c2N)CCC4)c1`, -20.1%.

As to `CCOC(=O)c1ccccc1N1C(=O)C2Sc3[nH]c(=O)sc3C(/C=C/c3ccccc3)C2C1=O` (centres undefined), the inhibition was 44.1% (active). For the compound `N#C/C=C(/c1ccc(F)cc1)N1CCOCC1`, the inhibition was -4.32%. Regarding `Fc1ccc(-c2ccc(-c3nn4c(-c5ccco5)nnc4s3)o2)cc1`, the inhibition was 12%. Then `CNS(=O)(=O)c1cccc(C(=O)NC2CCCc3ccccc32)c1` (centres undefined), with -10.8%; and `O=C(N/N=C/c1ccc([N+](=O)[O-])o1)c1cn(-c2ccccc2)nc1-c1ccc(F)cc1`, with -4.3%; and `COc1cccc(CNC(=O)c2nnn(CC(=O)Nc3cc(Cl)ccc3C)c2N)c1`, with 3.98%. With `c1ccc(CSc2nnc(-c3ccco3)c(-c3ccco3)n2)cc1` the figure was 67% (active); with `CC1=NN(c2ccc(Cl)c(C(=O)O)c2)C(=O)/C1=C/c1ccc(-c2ccccc2[N+](=O)[O-])o1`, 73.3% (active). With `CC(C)c1ccc(Nc2nnc(SCC(=O)c3nnc(-c4ccccc4)o3)s2)cc1`, the inhibition was 89.1% (active). Then `CCOC(=O)c1c(-c2ccccc2)oc2cc(Br)c(O)c(C=O)c12`, with 36.3% (active). With `COc1ccccc1N1CCN(C(=O)CCS(=O)(=O)c2ccc3c(c2)NC(=O)C(C)S3)CC1` (centres undefined) the figure was -19.2%; with `COc1ccc(/C=C2\SC(=S)N(CCC(=O)Nc3cccc(C(=O)O)c3)C2=O)cc1OC`, 52.9% (active).

For the compound `Cc1[nH]n(C(N)=S)c(=O)c1N=Nc1ccc(Cl)cc1Cl`, the inhibition is 10.9%. As to `CC(=O)Oc1cccc(N2C(=O)CC(Nc3ccc(N4CCOCC4)cc3)C2=O)c1` (centres undefined), the inhibition was -24.2%.

`S=C(NCCc1ccccc1)N1CCCCC1`: the inhibition is -9.72%. Then `CN(C)c1ccc(N/C=C/C(=O)C(F)(F)F)cc1`, with 2.03%; and `CC(Oc1ccccc1)C(=O)Nc1oc(-c2ccco2)c(-c2ccco2)c1C#N` (centres undefined), with 61.5% (active). Take `Clc1ccccc1CSc1nnc(-c2ccco2)c(-c2ccco2)n1`: the inhibition was 72% (active). With `CCOc1ccc(C2C3=C(CCCC3=O)N(CC(=O)O)C3=C2C(=O)CCC3)cc1` the figure was -13.6%; with `O=c1[nH]c(/C=C\c2cccc(C(F)(F)F)c2)nc(O)c1[N+](=O)[O-]`, -7.2%.

On to `Cc1ccc(C2=N/C(=C\c3ccc(OS(=O)(=O)c4ccc(C)cc4)cc3)C(=O)O2)cc1`, for which the inhibition was 27.4%. For `Cc1ccc(S(=O)(=O)NCCC(c2ccccc2)c2ccccc2)cc1C(=O)O`, the inhibition was 55.2% (active).

As for `O=[N+]([O-])c1cc(Cl)cc(/C=N/NC(=S)Nc2cc(S(=O)(=O)N3CCOCC3)ccc2Cl)c1O`, the inhibition was 94.9% (active). On to `Brc1ccccc1C1Nc2cccc3cccc(c23)N1`, for which the inhibition is -7.38%. Then `Nc1ccc2nc3c(=O)[nH]c(=S)[nH]c3nc2c1`, with 2.58%. Then `Cc1ccc(-c2nn(-c3ccccc3)cc2/C=C2\SC(=S)N(CCCCCC(=O)O)C2=O)o1`, with 84.6% (active); and `O=C(CCCN1C(=O)/C(=C\c2ccco2)SC1=S)Nc1cccc2ccccc12`, with 73.3% (active).

For `O=C(CCl)NNc1cccc(Cl)n1`, the inhibition is -2.17%. With `O=c1nc2s/c(=C\c3ccco3)c(=O)n2nc1Cc1ccccc1`, the inhibition was -17.8%.

On to `CC(=O)Nc1ccc(Nc2c3ccccc3nc3ccccc23)cc1`, for which the inhibition is 2.42%. Then `Cc1ccc(C)c(-n2c(SCC(=O)O)nc3sc4c(c3c2=O)CCCC4)c1`, with 22.2%; and `Cc1ccc(C(CC(=O)O)Nc2nc(N3CCCCC3)nc(N3CCCCC3)n2)cc1` (centres undefined), with 79% (active). On to `COc1cc(C2CC(=O)N3CN(Cc4ccccc4)CSC3=C2C#N)ccc1OCc1ccccc1` (centres undefined), for which the inhibition is 25%. With `O=C(c1cccc(-n2cccc2)c1)N1CCN(S(=O)(=O)c2ccc(F)cc2)CC1` the figure was -4.73%. Take `CCC1C/C(=C/c2cccs2)C(=O)/C(=C/c2cccs2)C1` (centres undefined): the inhibition was -12.8%. With `Cc1nn2c(c1-c1ccccc1)N=C(c1ccco1)CC2c1ccccc1` (centres undefined) the figure was -12.4%; with `Cc1ccc(/C=C/C(=O)Nc2ccc([N+](=O)[O-])c(NC(=O)/C=C/c3ccc(C)o3)c2)o1`, 62.1% (active); with `Cc1ccc(S(=O)(=O)N/N=C\c2cc3c(cc2[N+](=O)[O-])OCO3)cc1`, -12%. With `CCOC(=O)c1nnn(-c2nc(OC)nc(N(C)C)n2)c1-c1ccccc1` the figure was -9.79%. As for `COC(=O)COc1ccc2c(c1C)O/C(=C\c1ccco1)C2=O`, the inhibition was -7.55%. With `CC(=O)C1=C(O)C(=O)N(c2ccc(Br)cc2)C1c1ccc([N+](=O)[O-])cc1` (centres undefined) the figure was 46.5% (active).

Consider `O=C1NN(c2ccccc2)C(=O)/C1=C/c1ccc(-c2cccc(C(=O)O)c2)o1`, for which the inhibition was 54.1% (active). As for `O=C(N/N=C/c1ccco1)c1csc2c1CCCC2`, the inhibition was -9.79%. For the compound `CCSc1nsc(NC(=O)Nc2cccc(C(C)=O)c2)n1`, the inhibition was -4.64%.

Consider `COCCNC(=O)Nc1ccc2nc(-c3ccco3)c(-c3ccco3)nc2c1`, for which the inhibition is 43.5% (active). With `CCOC(=O)C1=C(O)/C(=C/c2cc(C)n(-c3ccccc3)c2C)N=C1C` the figure was -7.36%. With `COc1ccc(/C=C(\NC(=O)c2ccc(OCC(C)C)cc2)C(=O)OCc2ccco2)cc1` the figure was 11.2%. Then `Cc1ccc(C2Nc3cccc4cccc(c34)N2)cc1`, with -28.1%.
